According to ChEMBL document CHEMBL1133118 (J Med Chem, 2000):

Experiments:
Adenosine receptor A1 [1] = molecular target: T1, Adenosine receptor A1 (Homo sapiens, UniProt P30542); test: Displacement of [3H]DPCPX from human adenosine A1 receptor expressed in CHO cells; range 632-1003; format: cell-based
T1 sequence (P30542 whole entry): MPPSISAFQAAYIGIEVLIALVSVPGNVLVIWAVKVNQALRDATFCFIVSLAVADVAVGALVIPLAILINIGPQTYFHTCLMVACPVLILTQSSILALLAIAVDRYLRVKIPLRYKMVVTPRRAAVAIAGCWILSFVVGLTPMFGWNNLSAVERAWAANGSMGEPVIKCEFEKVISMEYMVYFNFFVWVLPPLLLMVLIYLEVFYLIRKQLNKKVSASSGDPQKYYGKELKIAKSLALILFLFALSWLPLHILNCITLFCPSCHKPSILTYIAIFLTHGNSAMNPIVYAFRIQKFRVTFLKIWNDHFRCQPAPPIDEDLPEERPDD

Adenosine receptor A2b [2] = molecular target: T2, Adenosine receptor A2b (Homo sapiens, UniProt P29275); test: Displacement of [3H]DPCPX from Adenosine A2b receptor expressed in […]; range 1531-1920; format: cell-based
T2 sequence (P29275 whole entry): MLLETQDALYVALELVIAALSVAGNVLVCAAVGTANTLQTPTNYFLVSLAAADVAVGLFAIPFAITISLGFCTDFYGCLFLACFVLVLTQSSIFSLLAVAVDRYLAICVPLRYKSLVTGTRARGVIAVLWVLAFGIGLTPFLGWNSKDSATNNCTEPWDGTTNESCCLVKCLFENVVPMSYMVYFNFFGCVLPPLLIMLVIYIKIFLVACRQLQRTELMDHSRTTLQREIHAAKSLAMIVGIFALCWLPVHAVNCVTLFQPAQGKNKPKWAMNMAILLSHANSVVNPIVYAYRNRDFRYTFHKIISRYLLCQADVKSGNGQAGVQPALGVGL

[3] = molecular target: Adenosine receptors; A2b & A3 (Homo sapiens) (UniProt P29275+P0DMS8); test: Ratio of binding affinity of human A2B receptor to that of human A3 receptor; format: protein assay
How it was run: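 Ki ratio, n=3-6, 6–8 concentrations. A2B in HEK-293 membranes (20 μg): 40 nM [3H]DPCPX, 50 mM Tris HCl, 10 mM MgCl2, 1 mM EDTA, 0.1 mM benzamidine pH 7.4, 2 IU/mL adenosine deaminase, 60 min at 25 °C, nonspecific with 100 μM NECA. A3 in CHO membranes (50 μg): 1 nM [3H]MRE3008-F20, 120 min at 4 °C.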

[4] = molecular target: T3, Adenosine receptor A3 (Homo sapiens) (UniProt P0DMS8); test: Percent reversal of 100 nM IB-MECA-inhibited cAMP accumulation in CHO cells expressing human adenosine A3 receptor at 1 uM; range 63-110; format: functional, cell-based
T3 sequence (whole entry): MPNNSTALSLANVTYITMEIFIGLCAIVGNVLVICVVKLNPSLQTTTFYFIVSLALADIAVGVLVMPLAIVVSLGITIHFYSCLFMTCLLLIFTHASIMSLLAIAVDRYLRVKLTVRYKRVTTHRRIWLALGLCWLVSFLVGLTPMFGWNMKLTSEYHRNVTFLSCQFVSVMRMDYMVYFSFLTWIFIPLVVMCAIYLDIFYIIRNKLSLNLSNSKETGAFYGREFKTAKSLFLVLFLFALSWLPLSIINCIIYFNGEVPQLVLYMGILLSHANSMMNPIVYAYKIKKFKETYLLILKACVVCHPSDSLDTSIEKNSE
How it was run: (§1)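 CHO cells stably expressing human A3 receptor; membranes in 50 mM Tris HCl, 10 mM MgCl2, 1 mM EDTA pH 7.4 with 5 μM GTP, 0.5 mM […] and 2.0 IU/mL adenosine deaminase. Preincubated 10 min at 37 °C, then IB-MECA (100 nM) and/or antagonist with 1 mM ATP and 10 μM forskolin for 10 min. Boiled 2 min. cAMP read by [3H]cAMP competition with adrenal binding protein.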

[5] = molecular target: Adenosine receptors; A1 & A3 (Homo sapiens) (UniProt P30542+P0DMS8); test: Ratio of binding affinity of human A1 receptor to that of human A3 receptor; format: protein assay
How it was run: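 Ki ratio from displacement in CHO membranes, 6–8 concentrations, n=3-6, filtration counting. A1: 1 nM [3H]DPCPX, 50 μg protein, 120 min at 25 °C, nonspecific with 10 μM CHA. A3: 1 nM [3H]MRE3008-F20, 50 μg protein, Tris/10 mM MgCl2 pH 7.4, 120 min at 4 °C, nonspecific with 1 μM MRE3008-F20.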

Adenosine receptor A3 [6] = molecular target: T4, Adenosine receptor A3 (Homo sapiens, UniProt P0DMS8); test: Displacement of [3H]MRE3008-F20 from human adenosine A3 receptor expressed in CHO cells; range 0.63-1.00; format: cell-based
T4 sequence (P0DMS8 whole entry): T3 sequence (whole entry)

Adenosine receptor A2a [7] = molecular target: T5, Adenosine receptor A2a (Homo sapiens, UniProt P29274); test: Displacement of [3H]-SCH- 58261 from human adenosine A2A receptor expressed in CHO cells; range 461-645; format: cell-based
Adenosine receptor A3 [8] = molecular target: T4, Adenosine receptor A3; test: Inhibition of cAMP accumulation in CHO cells expressing human adenosine A3 receptor; range 5.1-8.9; format: functional, cell-based; how it was run: as §1
[9] = molecular target: T3, Adenosine receptor A3 (Homo sapiens); test: Percentage of blockade by 1 uM of the inhibition by 100 nM IB-MECA-inhibited cAMP accumulation in CHO cells expressing human adenosine A3 receptor.; format: functional, cell-based; how it was run: as §1
Adenosine receptor A1 [10] = molecular target: T1, Adenosine receptor A1; test: Displacement of [3H]DPCPX from human adenosine A1 receptor expressed in CHO cells; range 170-358; format: cell-based
Adenosine receptor A2b [11] = molecular target: T2, Adenosine receptor A2b; test: Displacement of [3H]DPCPX from Adenosine A2b receptor expressed in HEK-293 cells; range 934-1327
Adenosine receptor A3 [12] = molecular target: T4, Adenosine receptor A3; test: biochemical
Adenosine receptor A2a [13] = molecular target: T5, Adenosine receptor A2a; test: Displacement of [3H]-SCH- 58261 from human adenosine A2A receptor expressed in CHO cells; range 267-453; format: cell-based
Adenosine receptor A3 [14] = molecular target: T4, Adenosine receptor A3; test: biochemical; remark: listed apart in the source
[15] = molecular target: T3, Adenosine receptor A3 (Homo sapiens); settings: CHO, 1 uM
Adenosine receptor A3 [16] = molecular target: T4, Adenosine receptor A3; test: Inhibition of cAMP accumulation in CHO cells expressing human A3 adenosine receptor; format: functional, cell-based
Adenosine receptor A1 [17] = molecular target: T1, Adenosine receptor A1; test: Displacement of [3H]DPCPX from human adenosine A1 receptor expressed in CHO cells; range 179-317; format: cell-based
Adenosine receptor A2a [18] = molecular target: T5, Adenosine receptor A2a; test: Displacement of [3H]-SCH- 58261 from human adenosine A2A receptor expressed in CHO cells; range 218-283; format: cell-based
Adenosine receptor A2b [19] = molecular target: T2, Adenosine receptor A2b; test: Tested for inhibitory activity against Adenosine A2b receptor by displacement of [3H]DPCPX expressed in […]; value ranges from 61-80; format: cell-based
Adenosine receptor A3 [20] = molecular target: T4, Adenosine receptor A3; test: Displacement of [3H]MRE3008-F20 from human adenosine A3 receptor expressed in CHO cells; range 0.08-0.27; format: cell-based
Adenosine receptor A1 [21] = molecular target: T1, Adenosine receptor A1; test: Displacement of [3H]DPCPX from human adenosine A1 receptor expressed in CHO cells; range 365-550; format: cell-based
Adenosine receptor A2a [22] = molecular target: T5, Adenosine receptor A2a; test: Displacement of [3H]-SCH- 58261 from human adenosine A2A receptor expressed in CHO cells; range 484-558; format: cell-based
How it was run: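 Membranes from CHO cells stably expressing human A2A receptor, grown in DMEM/F12 without nucleosides, resuspended in 50 mM Tris HCl, 10 mM MgCl2, pH 7.4; 50 μg protein/assay. Competition with [3H]SCH 58261 at 6–8 or more compound concentrations, 60 min at 25 °C; nonspecific binding with 50 μM NECA. Filtration on GF/B filters, scintillation counting; n=3-6.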

Adenosine receptor A2b [23] = molecular target: T2, Adenosine receptor A2b; test: Displacement of [3H]DPCPX from Adenosine A2b receptor expressed in […]; range 332-369; format: cell-based
Adenosine receptor A2b [24] = molecular target: T2, Adenosine receptor A2b; test: Displacement of [3H]DPCPX from Adenosine A2b receptor expressed in HEK-293 cells; range 23-40
Adenosine receptor A1 [25] = molecular target: T1, Adenosine receptor A1; test: Displacement of [3H]-DPCPX from human adenosine A1 receptor expressed in CHO cells; range 6.9-9.7; format: cell-based
Adenosine receptor A3 [26] = molecular target: T4, Adenosine receptor A3; test: Inhibition of cAMP accumulation in CHO cells expressing human adenosine A3 receptor; format: functional, cell-based
Adenosine receptor A2a [27] = molecular target: T5, Adenosine receptor A2a; test: Displacement of [3H]-SCH- 58261 from human adenosine A2A receptor expressed in CHO cells; range 8.7-10.5; format: cell-based
Adenosine receptor A3 [28] = molecular target: T4, Adenosine receptor A3; test: Displacement of [3H]MRE3008-F20 from human adenosine A3 receptor expressed in CHO cells; range 50-61; format: cell-based
[29] = molecular target: T3, Adenosine receptor A3 (Homo sapiens); test: Percent reversal of 100 nM IB-MECA-inhibited cAMP accumulation in CHO cells expressing human adenosine A3 receptor at 1 uM; range 26-54; format: functional, cell-based; how it was run: as §1
Adenosine receptor A2a [30] = molecular target: T5, Adenosine receptor A2a; test: Displacement of [3H]-SCH- 58261 from human adenosine A2A receptor expressed in CHO cells; range 85-140; format: cell-based
Adenosine receptor A1 [31] = molecular target: T1, Adenosine receptor A1; test: Displacement of [3H]DPCPX from human adenosine A1 receptor expressed in CHO cells; range 329-375; format: cell-based
Adenosine receptor A2b [32] = molecular target: T2, Adenosine receptor A2b; test: Displacement of [3H]DPCPX from Adenosine A2b receptor expressed in […]; range 70-94; format: cell-based

T5 sequence (P29274 whole entry): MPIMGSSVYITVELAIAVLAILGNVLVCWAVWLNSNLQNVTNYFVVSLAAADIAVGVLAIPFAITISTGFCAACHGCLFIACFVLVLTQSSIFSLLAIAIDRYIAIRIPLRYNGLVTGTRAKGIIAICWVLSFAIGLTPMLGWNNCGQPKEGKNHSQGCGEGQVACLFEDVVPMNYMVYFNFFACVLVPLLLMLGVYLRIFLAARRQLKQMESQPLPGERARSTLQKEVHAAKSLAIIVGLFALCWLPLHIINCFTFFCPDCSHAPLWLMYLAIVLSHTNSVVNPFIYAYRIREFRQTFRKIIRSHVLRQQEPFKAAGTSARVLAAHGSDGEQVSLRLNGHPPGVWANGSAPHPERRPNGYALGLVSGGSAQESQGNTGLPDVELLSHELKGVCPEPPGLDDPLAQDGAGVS

Structure (SMILES): COc1ccc(NC(=O)Nc2nc3nn(C(C)(C)C)cc3c3nc(-c4ccco4)nn23)cc1
- Ki (Adenosine receptor A1 [1]): 0.796 µM
- Ki (Adenosine receptor A2b [2]): 1.72 µM
- Ratio [3]: 2140
- inhibition [4]: 84%
- Ratio [5]: 995
- Ki (Adenosine receptor A3 [6]): 0.0008 µM
- Ki (Adenosine receptor A2a [7]): 0.545 µM
- IC50 (Adenosine receptor A3 [8]): 0.0068 µM

Structure (SMILES): Nc1nc2nn(CCc3cc(Br)c(Br)cc3Br)cc2c2nc(-c3ccco3)nn12
- inhibition [9]: 3%
- Ki (Adenosine receptor A1 [10]): 0.247 µM
- Ki (Adenosine receptor A2b [11]): 1.11 µM
- Ki (Adenosine receptor A3 [12]): 4.48 µM
- Ratio [3]: 0.25
- Ratio [5]: 0.06
- Ki (Adenosine receptor A2a [13]): 0.348 µM

Structure (SMILES): O=C(Nc1cccc(Cl)c1)Nc1nc2n[nH]cc2c2nc(-c3ccco3)nn12
- Ki (Adenosine receptor A3 [14]): 0.0005 µM
- inhibition [15]: 88%
- IC50 (Adenosine receptor A3 [16]): 0.0053 µM
- Ki (Adenosine receptor A1 [17]): 0.238 µM
- Ratio [3]: 140
- Ratio [5]: 476
- Ki (Adenosine receptor A2a [18]): 0.248 µM
- Ki (Adenosine receptor A2b [19]): 0.07 µM

Structure (SMILES): COc1ccc(NC(=O)Nc2nc3n[nH]cc3c3nc(-c4ccco4)nn23)cc1
- Ki (Adenosine receptor A3 [20]): 0.00014 µM
- Ki (Adenosine receptor A1 [21]): 0.448 µM
- Ki (Adenosine receptor A2a [22]): 0.52 µM
- inhibition [15]: 98%
- IC50 (Adenosine receptor A3 [16]): 0.0018 µM
- Ratio [3]: 2500
- Ki (Adenosine receptor A2b [23]): 0.35 µM
- Ratio [5]: 3200

Structure (SMILES): O=C(Nc1cccc(Cl)c1)Nc1nc2ccc(Cl)cc2c2nc(-c3ccco3)nn12
- inhibition [9]: 95%
- Ratio [3]: 157
- Ki (Adenosine receptor A2b [24]): 0.03 µM
- Ki (Adenosine receptor A1 [25]): 0.0081 µM
- IC50 (Adenosine receptor A3 [26]): 0.0024 µM
- Ratio [5]: 54
- Ki (Adenosine receptor A2a [27]): 0.0095 µM

Structure (SMILES): CC(C)=CCn1cc2c(nc(NC(=O)Nc3cccc(Cl)c3)n3nc(-c4ccco4)nc23)n1
- Ki (Adenosine receptor A3 [28]): 0.055 µM
- inhibition [29]: 38%
- Ratio [3]: 1.47
- Ratio [5]: 6.4
- Ki (Adenosine receptor A2a [30]): 0.11 µM
- Ki (Adenosine receptor A1 [31]): 0.352 µM
- Ki (Adenosine receptor A2b [32]): 0.081 µM
